Test results: ChEMBL document CHEMBL3286252, “Synthesis, biological evaluation and structure-activity relationship of new GABA uptake inhibitors, derivatives of 4-aminobutanamides” (Eur J Med Chem, 2014)
Activity calls are given as the source filed them.

Assays:
Mus musculus [1] = experiment: Antidepressant-like activity in albino Swiss (CD-1) mouse assessed as reduction in immobility time at 30 mg/kg, ip by forced swim test; type: functional; details: route intraperitoneal
Procedure, shortened: (§1)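 Compound or vehicle was given i.p. 60 min before the test. Each mouse was placed for 6 min in a glass cylinder (25 cm high, 10 cm diameter) holding 10 cm of water at 23–25 C. Immobility, meaning passive floating, was timed over the final 4 min. 7–8 mice per group; ANOVA with Dunnett's test.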

[2] = biological target: T1, GABA transporter 2 (Mus musculus) (UniProt P31651); experiment: Inhibition of mouse GAT2 expressed in HEK293 cells assessed as decrease in [3H]GABA uptake; type: cell-based; details: concentration not given here
T1 sequence (whole entry): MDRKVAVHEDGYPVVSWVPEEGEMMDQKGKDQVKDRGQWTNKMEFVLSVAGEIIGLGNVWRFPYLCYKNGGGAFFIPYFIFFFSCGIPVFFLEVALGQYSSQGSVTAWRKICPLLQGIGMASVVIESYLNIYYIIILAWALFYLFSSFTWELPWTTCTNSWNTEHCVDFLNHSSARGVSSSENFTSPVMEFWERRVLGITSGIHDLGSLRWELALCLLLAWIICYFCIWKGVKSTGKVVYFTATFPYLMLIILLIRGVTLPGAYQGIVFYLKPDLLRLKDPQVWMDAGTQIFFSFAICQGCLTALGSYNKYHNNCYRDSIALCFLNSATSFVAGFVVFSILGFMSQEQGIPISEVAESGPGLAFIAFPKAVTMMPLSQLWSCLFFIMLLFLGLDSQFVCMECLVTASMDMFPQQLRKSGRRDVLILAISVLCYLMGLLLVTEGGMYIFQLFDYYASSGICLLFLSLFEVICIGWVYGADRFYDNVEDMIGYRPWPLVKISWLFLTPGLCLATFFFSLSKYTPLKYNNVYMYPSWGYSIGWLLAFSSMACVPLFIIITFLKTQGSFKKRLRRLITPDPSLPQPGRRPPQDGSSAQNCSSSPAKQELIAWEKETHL

Mus musculus [3] = experiment: Anticonvulsant activity against pilocarpine-induced seizure in albino Swiss (CD-1) mouse assessed as prolongation of latency time to death at 100 mg/kg, ip administered 60 mins before pilocarpine challenge; type: functional; details: route intraperitoneal
Procedure, shortened: (§2)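 Male CD-1 mice dosed i.p. with compound or vehicle (1% Tween 80). Scopolamine butylbromide 1 mg/kg i.p. given 45 min before pilocarpine; pilocarpine 400 mg/kg i.p. given 60 min after compound. Observed 1 h. Latency to tonic-clonic seizure and latency to death recorded, cut-off 60 min. 7–8 mice per group, mean ± SEM, Student's t-test against vehicle.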

Mus musculus [4] = experiment: Anticonvulsant activity against pilocarpine-induced seizure in albino Swiss (CD-1) mouse assessed as prolongation of latency time to death at 200 mg/kg, ip administered 60 mins before pilocarpine challenge; type: functional; details: route intraperitoneal; procedure, shortened: as §2
Mus musculus [5] = experiment: Antinociceptive activity in ip dosed albino Swiss (CD-1) mouse measured after 60 mins by hot plate test; type: functional, organism-based
Mus musculus [6] = experiment: Anticonvulsant activity in albino Swiss (CD-1) mouse assessed as current intensity required to induce 50% tonic hind limb extensions at 100 mg/kg, ip after 60 mins by electroconvulsive threshold test (reference value: 6.61 mA); type: functional, Hindlimb; details: route intraperitoneal
Mus musculus [7] = experiment: Anticonvulsant activity against pilocarpine-induced seizure in albino Swiss (CD-1) mouse assessed as prolongation of latency time to seizures at 100 mg/kg, ip administered 60 mins before pilocarpine challenge; type: functional; details: route intraperitoneal
Procedure, shortened: (§3)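 CD-1 mice received compound or vehicle (1% Tween 80) i.p. 60 min before pilocarpine 400 mg/kg i.p. Scopolamine butylbromide 1 mg/kg i.p. was given 45 min before pilocarpine. 7–8 mice per group; Student's t-test versus vehicle; mean ± SEM.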

Mus musculus [8] = experiment: Anticonvulsant activity against pilocarpine-induced seizure in albino Swiss (CD-1) mouse assessed as prolongation of latency time to seizures at 200 mg/kg, ip administered 60 mins before pilocarpine challenge; type: functional; details: route intraperitoneal; procedure, shortened: as §3
Mus musculus [9] = experiment: Antidepressant-like activity in albino Swiss (CD-1) mouse assessed as reduction in immobility time at 15 mg/kg, ip by forced swim test; type: functional; details: route intraperitoneal; procedure, shortened: as §1
Mus musculus [10] = experiment: Anticonvulsant activity against pentylenetetrazole-induced seizure in albino Swiss (CD-1) mouse assessed as decrease in mortality rate at 100 mg/kg, ip administered 60 mins prior to PTZ challenge; type: functional; details: route intraperitoneal
Procedure, shortened: (§4)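 Male CD-1 mice, 18–22 g, given compound or vehicle i.p. 60 min before PTZ 100 mg/kg s.c. Each mouse observed alone for 30 min for clonic seizures: whole-body clonus over 3 s with loss of righting reflex. Read-outs: latency to first clonus, number of seizure episodes, and deaths within 30 min. Groups of 7–10 mice, compared with vehicle.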

Mus musculus [11] = experiment: Anticonvulsant activity against pentylenetetrazole-induced seizure in albino Swiss (CD-1) mouse assessed as delay in onset of seizures at 100 mg/kg, ip administered 60 mins prior to PTZ challenge; type: functional; details: route intraperitoneal; procedure, shortened: as §4
Mus musculus [12] = experiment: Anticonvulsant activity against pentylenetetrazole-induced seizure in albino Swiss (CD-1) mouse assessed as decrease in seizure episodes at 100 mg/kg, ip administered 60 mins prior to PTZ challenge; type: functional; details: route intraperitoneal; procedure, shortened: as §4

## COc1ccc(C(OCCN2CCC[C@H](C(=O)O)C2)(c2ccc(OC)cc2)c2ccc(OC)cc2)cc1
Mus musculus [1]
  inhibition in vivo at 30 mg/kg: 19.9%
[2]
  inhibition: 56%
Mus musculus [3]
  Activity: 243.8%
Mus musculus [4]
  Activity: 202.7%
Mus musculus [5]
  Activity: inactive
Mus musculus [6]
  CS50: 7.95 mA
Mus musculus [7]
  Activity: 158%
Mus musculus [8]
  Activity: 258.9%
Mus musculus [9]
  inhibition in vivo at 15 mg/kg: 12.1%

## CCC1(C)CC(=O)NC1=O (configuration not stated) [ETHOSUXIMIDE]
Mus musculus [10]
  inhibition in vivo at 100 mg/kg: 75%
Mus musculus [11]
  Activity: 120%
Mus musculus [12]
  inhibition in vivo at 100 mg/kg: 64%
